# MPTP inh: blocks calcium-induced mitochondrial swelling | isolated mouse mitochondria, Ca2+ swelling absorbance, 30 min | inhibition, % at 10 µM | AID 602449 | 1.4% of 360,000 active;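 active = inhibition of 50% or more, scaled per plate between neutral and stimulator controls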;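 also: 0% = DMSO wells given calcium and 100% = 1 mM EGTA wells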
# GRIN3A LBD mod: NR3A (human) ligand-binding domain modulation | NR3A LBD differential scanning fluorimetry, Tm shift; 0% = protein alone, 100% = glycine-bound protein | Tm shift relative to glycine control, % at 25 µM | 2.5% of 340,000 active | AID 1259313;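 active = melting temperature shift of at least 10% of the positive control shift, at one fixed dose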
# SENP1 inh: inhibitors of human SENP1 SUMO protease catalytic domain. inhibition, % at 10 µM. 0.21% of 360,000 active. AID 624204. recombinant SENP1 catalytic domain, CyPet-SUMO1-YPet FRET cleavage. Q9P0U3;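 active = inhibition at least 30% at 10 µM, raw YFP signal under a set limit, fluorescence ratio 0.5 to 1.5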;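 also: 0% = enzyme with DMSO and 100% = no enzyme wells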
# Target sequence (Q9P0U3 419-644 limits assumed): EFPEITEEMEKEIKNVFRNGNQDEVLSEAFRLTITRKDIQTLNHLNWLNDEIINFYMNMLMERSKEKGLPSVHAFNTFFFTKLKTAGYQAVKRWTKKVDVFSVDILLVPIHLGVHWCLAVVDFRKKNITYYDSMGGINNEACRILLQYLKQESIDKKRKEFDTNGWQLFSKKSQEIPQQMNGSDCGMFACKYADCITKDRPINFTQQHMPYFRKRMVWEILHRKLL
#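 Material – human SENP1 catalytic domain · Input – SENP1 enzyme, 20 pM final · Compound dosing – single concentration of 10 µM compound, 0.5% DMSO final · Timing – enzyme reaction for 50 min at room temperature, dark · Measured by – FRET fluorescence in CFP and YFP emission channels · Control set – no-enzyme wells low, DMSO-plus-enzyme wells high control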
# EBI2 block: antagonists of human EBI2 receptor | P32249 | EBI2 beta-arrestin recruitment, luminescence, 7a,25-OHC stimulated | inhibition, % at 5 µM | 0.81% of 360,000 active | AID 651636; in the data active = inhibition above about 38%;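 also: enzyme fragment complementation signal reports receptor beta-arrestin coupling in cells; 0% = agonist plus DMSO wells and 100% = wells without agonist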
# Target sequence (P32249 whole entry, looked up, the tested form may be a part): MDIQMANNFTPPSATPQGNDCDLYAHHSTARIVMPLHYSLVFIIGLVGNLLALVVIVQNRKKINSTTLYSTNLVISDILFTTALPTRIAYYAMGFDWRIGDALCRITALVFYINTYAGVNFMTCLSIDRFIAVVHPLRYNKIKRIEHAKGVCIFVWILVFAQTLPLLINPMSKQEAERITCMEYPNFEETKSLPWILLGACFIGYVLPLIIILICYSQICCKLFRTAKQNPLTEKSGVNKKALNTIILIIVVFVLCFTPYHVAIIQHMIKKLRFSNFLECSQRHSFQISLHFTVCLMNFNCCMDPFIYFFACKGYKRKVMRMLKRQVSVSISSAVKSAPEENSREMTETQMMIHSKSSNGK
# Rh123 counter: Rhodamine 123 counter-screen of mitochondrial pore hits | shares compounds with MPTP inh | isolated mitochondria, membrane potential, Rhodamine 123 fluorescence | inhibition, % at 10 µM | 78% of 5,000 active | AID 624504; in the data active = inhibition above about 22%;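 also: 0% = DMSO vehicle and 100% = positive control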
# MPTP abs DR: MPTP inhibition, dose response swelling confirmation; isolated mitochondria swelling, absorbance; AID 651561; IC50, µM; shares compounds with MPTP inh; 58% of 780 active; in the data active = IC50 below about 20 µM
# MPTP counter DR: active in counter-screen for permeability transition pore inhibitors; shares compounds with MPTP inh; isolated mitochondria counterscreen, fluorescence read-out; IC50, µM; 49% of 780 active; AID 651564; in the data active = IC50 below about 80 µM
# * hit, by the source's call; i = inactive; x = no result given. Hits are enriched below; roughly 4.4% of the tested compounds scored in any of these assays.
SMILES,MPTP inh,GRIN3A LBD mod,SENP1 inh,EBI2 block,Rh123 counter,others
O=C(Nc1ccc(N2CCOCC2)cc1)C1CCCCN1S(=O)(=O)c1ccccc1 (centres undefined),3,-1,-2,2,x,
Cn1c(C(=O)N2CCC(C(N)=O)CC2)cc2cc(Cl)ccc21,-1,-1,-6,11,x,
CCOC(=O)C1=C(C)N=C2c3ccccc3C(=O)C2C1c1ccc(Cl)cc1 (centres undefined),66*,-10,4,13,45*,
O=C(CN1C(=O)c2ccccc2S1(=O)=O)N1CCCCC1,-1,-6,1,4,x,
Cc1cc(C)n(CCNC(=O)c2cc(COc3ccc4ncccc4c3)on2)n1,63*,-1,0,-5,37*,
CCN1CCN(c2oc(-c3ccccc3C)nc2S(=O)(=O)c2ccccc2)CC1,7,0,-1,-13,x,
CCCCCCCCCCCC(=O)c1c(O)cccc1O,66*,-3,4,-6,56*,
O=[N+]([O-])c1cc(CS(=O)(=O)Oc2ccc(Cl)cc2)c(O)c([N+](=O)[O-])c1,74*,-4,2,-4,59*,
Cc1nc2ccccc2c2oc(C(=O)NCc3ccc4c(c3)OCO4)cc12,63*,5,-3,8,31*,
O=C(Nc1ccc([N+](=O)[O-])cc1)Nc1ccc(N2CCOCC2)c2nonc12,96*,18*,6,16,58*,
CCOC(=O)c1ccc(NC(=O)Cc2coc3cc4c(cc23)CCC4)cc1,87*,3,0,-1,92*,
Cc1ccc(F)cc1CNC(=O)c1cc(COc2ccc3ncccc3c2)on1,95*,4,-3,15,105*,
O=C(CSc1nnnn1-c1cccc(F)c1)Nc1nc2ccccc2s1,0,-17,-1,7,x,
CCOc1ccccc1NS(=O)(=O)c1cc2c3c(c1)CC(=O)N3CCC2,0,9,1,7,x,
COc1ccc(-c2csc(NC(=S)NC(=O)c3ccco3)n2)cc1,2,0,1,4,x,
O=C(Nc1ccc(Cl)c(Cl)c1)Nc1nnc(CC2=CCCCC2)s1,89*,-4,-1,-29,11,MPTP abs DR=3.5*;MPTP counter DR=<2.5*
Oc1ccccc1/C=N/NC(=S)NC1CC2C=CC1C2 (centres undefined),57*,0,-109,29,70*,
Cc1ccc(Nc2nc(OC(C(F)(F)F)C(F)(F)F)nc(N3CCOCC3)n2)cc1,72*,-1,3,-6,1,MPTP abs DR=>100;MPTP counter DR=>80
Cc1ccc(NC(=S)NCCSc2ccc(Cl)cc2)c(C)c1,81*,1,1,14,87*,
CN(Cc1ccc(Br)cc1)CC(O)COc1cccc(Br)c1 (centres undefined),60*,-3,0,2,-4,MPTP abs DR=>100;MPTP counter DR=43*
OCCN1CCN(CC(O)COc2ccc(C34CC5CC(CC(C5)C3)C4)cc2)CC1 (centres undefined),91*,-3,-1,-1,-9,MPTP abs DR=4.1*;MPTP counter DR=55*
Cc1cc(SCC(=O)c2ccc3c(c2)OCO3)nc2ccccc12,0,-1,-9,-2,x,
COc1cc(/C=C2/N=C(c3ccccc3)OC2=O)c(F)cc1OCc1ccccc1,3,-3,-59,5,x,
O=C(COc1ccccc1C(=O)O)Nc1nc2ccc([N+](=O)[O-])cc2s1,94*,14*,-66,-7,83*,
C[C@H]1c2cccc(O)c2C(O)=C2C(=O)C3(O)C(O)=C(C(N)=O)C(=O)[C@@H](N(C)C)[C@@H]3[C@@H](O)[C@@H]21 (some centres undefined),85*,2,7,0,0,
SMILES,MPTP inh,GRIN3A LBD mod,SENP1 inh,EBI2 block,Rh123 counter,others
C=CCNC(=S)Nc1ccc(C)c(S(=O)(=O)N2CCCCC2)c1,18,-2,-2,-2,x,
O=C(Cc1cccc2ccccc12)Nc1ccc(N2CCOCC2)cc1,-2,0,-1,4,x,
NC(N)=Nc1nc(-c2ccccc2)c2cc(F)ccc2n1,82*,-3,-7,-2,2,MPTP abs DR=6.2*;MPTP counter DR=47*
O=C(Nc1nnc(C2CC2)s1)c1ccc(Cl)c(S(=O)(=O)N2CCc3ccccc3C2)c1,51*,4,-1,-2,60*,
CCCCN(CCCC)CC(O)CN(c1cc([N+](=O)[O-])ccc1OC)S(=O)(=O)c1ccccc1 (centres undefined),76*,-8,2,0,-8,MPTP abs DR=>100;MPTP counter DR=57*
Cc1ccccc1-c1cc(C(=O)NCc2cccc(C(F)(F)F)c2)nn1CC1CC(c2cccc([N+](=O)[O-])c2)=NO1 (centres undefined),-1,-7,-1,14,x,
CC(C)n1c(SCC(=O)Nc2ccccc2)nc2c1c(=O)n(C)c(=O)n2C,1,-2,4,-3,x,
CCn1c(-c2ccc(C(C)(C)C)cc2)n[nH]c1=S,69*,1,3,12,16,MPTP abs DR=18*;MPTP counter DR=26*
Cc1ccccc1NC(=S)NCCSc1ccc(Cl)cc1,92*,-4,-1,8,86*,
CCOc1cc(CNCc2cc(OC)cc(OC)c2)ccc1OC,4,-1,-7,6,x,
CC1=NN(c2ccc([N+](=O)[O-])cc2)C(=O)/C1=C\N(C)C,99*,0,3,-4,13,
O=C(CSc1nc(NS(=O)(=O)c2ccccc2)cc(=O)[nH]1)Nc1ccc(Cl)cc1,2,-20,-5,2,x,
Cc1nc2ccccc2c2c1CC(C(C)(Cl)Br)O2 (centres undefined),60*,-1,2,12,84*,
Cc1cccc(NC(=O)c2nc[nH]c2C(=O)NCCCCCCNC(=O)c2[nH]cnc2C(=O)Nc2cccc(C)c2)c1,2,4,1,-22,x,
COC(=O)c1ccc(N2CCN(S(=O)(=O)c3ccc4ccccc4c3)CC2)c([N+](=O)[O-])c1,72*,3,1,5,57*,
C#CCOCCOCCOCCNc1nc(N2CCN(C(=O)[C@H](CCC(=O)O)n3cc(CN)nn3)CC2)nc(N2CCN(C(=O)[C@H](CCCN=C(N)N)n3cc(C(N)[C@@H](C)CC)nn3)CC2)n1 (some centres undefined),0,1,0,-5,x,
OC(COc1ccc(CNCCc2ccc(C(F)(F)F)cc2)cc1)CN1CCCCC1 (centres undefined),67*,1,-1,-4,-11,
CC(/C=N/NC(=O)c1cccs1)=C\c1ccccc1,-2,-7,-1,19,x,
N#Cc1ccccc1OCC(=O)OCC(=O)NC1CCCC1,0,-1,3,1,x,
O=C(Nc1ccc(-n2ccc(C(F)(F)F)n2)cc1)Nc1cccc(Cl)c1,75*,x,1,1,65*,
Cc1c(C(=O)NCc2ccc3c(c2)cc(C)n3C)cccc1[N+](=O)[O-],-1,-4,1,9,x,
Cc1c(Cl)cccc1NC(=S)NNc1ncc(C(F)(F)F)cc1Cl,60*,0,2,29,76*,
COc1ccc(C(=O)NNC2=NCCCCC2)cc1,0,-2,1,1,x,
